The source of these data is ChEMBL document CHEMBL3526139, “Clinical pharmacokinetics, metabolism, and drug-drug interaction of carfilzomib” (Drug Metab Dispos, 2013).

pIC50: −log10 of the molar value.

The IC50 is the concentration that inhibits the measured activity by half. Read a low IC50 as greater potency in that assay. By pIC50 is commonly meant −log10 of the IC50, conventionally taken in molar units. Higher therefore signals a small IC50. Usually AUC(0-t) stands for the area under the concentration-time curve up to a stated or last time point. One may read the AUC(0-inf) as the area under the concentration-time curve extrapolated to infinity. Read a high AUC(0-inf) as high exposure. The term Cmax denotes the maximum level reached in the sampled fluid or tissue. What is called Tmax is the time at which the peak concentration occurs. In general, half-life refers to the time needed for the level to fall by half in the phase considered.

Data set [1] in a line: Drug excretion in urine of human patient with relapsed and refractory hematological malignancies treated intravenously with carfilzomib on days 1, 2, 8, 9, 15 and 16 of 28-day cycle over 2 to 10 mins by LC-MS/MS analysis. The class given is ADME. To be noted: in vivo, iv.
The test system of the next data set is Homo sapiens. Put plainly: Ratio of compound AUC (infinity) to carfilzomib AUC (infinity) in human multiple myeloma patient with normal renal function treated with carfilzomib at 15 mg/m'2, iv on days 1, 2, 8, 9, 15 and 16 of 28-day cycle over 2 to 10 mins by LC-MS/MS analysis. The conditions noted are these: in vivo. The class given is ADME, organism-based.

A further data set concerns Plasma. Put plainly: Drug level in plasma of human patient with relapsed and refractory hematological malignancies treated intravenously with carfilzomib on days 1, 2, 8, 9, 15 and 16 of 28-day cycle over 2 to 10 mins by LC-MS/MS analysis. The class given is ADME. To be noted: iv.
In a further data set the target is Cytochrome P450 3A (Homo sapiens, UniProt P08684+P20815+Q9HB55+P24462). Put plainly: Inhibition of CYP3A in human liver microsomes treated with […] up to 30 uM by LC-MS/MS analysis. Type of data set: ADME. A digest of the protocol: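 Metabolites were tested for CYP3A inhibition in HLM at 0.04–30 µM, with or without a 30-min preincubation. Midazolam or testosterone substrate was used with a 5-min reaction and LC-MS/MS read-out.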
In general terms: Liver microsomes are a subcellular fraction often used to study metabolism.

Data set [2] has as its target T1, CYP3A (Homo sapiens, UniProt P08684+P20815+P24462+Q9HB55). The experiment in a line: Time-dependent inhibition of CYP3A in human liver microsomes preincubated for 30 mins with carfilzomib by LC-MS/MS analysis. The class given is ADME. The conditions noted are these: liver microsomes. Put shortly: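 Pooled HLM (16 donors) given carfilzomib 0.01–10 µM in duplicate at 37°C with a 30-min preincubation before probe substrate was added. Substrate was set near Km (testosterone Km 100 µM; midazolam Km 3.8 µM). Protein was 0.1 mg/mL, or 0.05 mg/mL with midazolam. Metabolite formation was read by LC-MS/MS after 5 min and expressed relative to 0.5% acetonitrile controls to give IC50.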

The target of data set [3] is T1, CYP3A. Put plainly: Inhibition of CYP3A in human liver microsomes treated with carfilzomib by LC-MS/MS analysis. Type of data set: ADME.
The nature of data set [4]: clinical. To be noted: human, plasma, po, 2 mg.
Data set [5] can be described thus: clinical. To be noted: human, plasma, po.
The nature of data set [6]: clinical. The conditions noted are these: human, in vivo, po.
Data set [7] in a line: Tmax in solid tumor patient at 2 mg, po administered as single dose followed by co-treatment with 27 mg/m2, iv carfilzomib over 2 to 10 mins on days 1, 2, 8, 9, 15 and 16 of single 28-day cycle measured on day 1. Type of data set: ADME, organism-based. To be noted: human, in vivo. A digest of the protocol: (§1)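 Oral midazolam 2 mg single dose on Day -7, then 2 mg given immediately after IV carfilzomib (27 mg/m2, 2–10 min infusion) on Days 1 and 16. Plasma sampled pre-dose and 5, 10, 30 min, 1–24 h post-midazolam. Midazolam measured by liquid-liquid extraction (methyl tert-butyl ether) and LC-MS/MS, range 0.100–100 ng/mL, d4-midazolam internal standard. Tmax derived noncompartmentally.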

A short description of data set [8]: clinical. To be noted: human, plasma, po. The source holds these as a separate data set.
A short description of data set [9]: clinical. To be noted: human, plasma, po. This is another data set of the same source.
A short description of data set [10]: clinical. To be noted: human, plasma, po. This is another data set of the same source.
Data set [11] in a line: clinical. The conditions noted are these: human, in vivo, po. This is another data set of the same source.
Data set [12] can be described thus: AUC(last) in solid tumor patient at 2 mg, po administered as single dose measured on day 7. The conditions noted are these: human, plasma.
Data set [13] in a line: clinical. To be noted: human, plasma, po. The source holds these as a separate data set.
A short description of data set [14]: clinical. To be noted: human, plasma, po. The source holds these as a separate data set.
A short description of data set [15]: AUC(infinity) in solid tumor patient at 2 mg, po administered as single dose measured on day 7. The conditions noted are these: human, plasma.
A short description of data set [16]: Half life in solid tumor patient at 2 mg, po administered as single dose followed by co-treatment with 27 mg/m2, iv carfilzomib over 2 to 10 mins on days 1, 2, 8, 9, 15 and 16 of single 28-day cycle measured on day 1. The conditions noted are these: human, in vivo.
Data set [17] can be described thus: clinical. The conditions noted are these: human, in vivo, po. This is another data set of the same source.
A short description of data set [18]: Tmax in solid tumor patient at 2 mg, po administered as single dose followed by co-treatment with 27 mg/m2, iv carfilzomib over 2 to 10 mins on days 1, 2, 8, 9, 15 and 16 of single 28-day cycle measured on day 16. The class given is ADME, organism-based. The conditions noted are these: human, in vivo. Put shortly: as §1

Regarding `O=C(CN1CCOCC1)NC(CCc1ccccc1)C(=O)O` (stereo not drawn), the Drug excretion result in data set [1] was “metabolite_detected”. Further, in the data set with Homo sapiens, the Ratio worked out at 1.2. Also, the Drug metabolism entry with Plasma is given as “metabolite_detected”. In addition, on Cytochrome P450 3A, the “inhibition (INH)” value is given as “Not Active”.

Regarding `CC(C)CC(NC(=O)C(CCc1ccccc1)NC(=O)CN1CCOCC1)C(=O)O` (stereo not drawn), the Drug excretion result in data set [1] was “metabolite_detected”. Further, in the data set on Homo sapiens, the Ratio is 0.11. Moreover, the Drug metabolism result with Plasma is “metabolite_detected”. The “inhibition (INH)” value against Cytochrome P450 3A is given as “Not Active”.

The compound `CC(C)CC(NC(=O)C(CCc1ccccc1)NC(=O)CN1CCOCC1)C(=O)NC(Cc1ccccc1)C(=O)NC(CC(C)C)C(=O)C(C)(O)CO` (stereo not drawn) displayed an IC50 at 30 min against CYP3A [2] of 1800 nM. The Drug excretion result in [1] was “metabolite_detected”. For the same compound, in the data set with Homo sapiens, the Ratio turned out to be 0.28. In the data set on Plasma, the Drug metabolism result was “metabolite_detected”. The compound also showed a negative logarithm of the IC50 (pIC50) against CYP3A [3] of less than 4.52.

For `Cc1ncc2n1-c1ccc(Cl)cc1C(c1ccccc1F)=NC2` [MIDAZOLAM], the exposure AUC(0-t) at 12 h in the data set “clinical [4]” turned out to be 42.5 ng·h/mL. Also, the AUC(0-inf) was determined as 59.9 ng·h/mL in the data set “clinical [5]”, 51.5 ng·h/mL in “clinical [14]” and 54.3 ng·h/mL in data set [15]. Besides, the values for the highest concentration (Cmax) in the data set “clinical [6]” and in “clinical [17]” were 15.7 ng/mL and 16 ng/mL, respectively. In addition, the results for the Tmax in data set [7] and in [18] were 0.7 h and 0.8 h, respectively. Further, the area under the curve AUC(0-t) was 48.4 ng·h/mL in “clinical [8]”; 48.4 ng·h/mL in the data set “clinical [9]”; 47.3 ng·h/mL in “clinical [10]”; 49.8 ng·h/mL in data set [12]; 40.3 ng·h/mL in the data set “clinical [13]”. Besides, the half-life in the data set “clinical [11]” is 5.5 h; in data set [16] it was 6.3 h.
